Published values of several laboratories.
Each line is one published result; the experiments were not run side by side.
ADRA1D: Alpha-1D adrenergic receptor (ADRA1D, Homo sapiens, UniProt P25100)
PTGS2: Prostaglandin G/H synthase 2 (PTGS2, Homo sapiens, UniProt P35354)
Dipeptidyl peptidase 2: Dipeptidyl peptidase 2 (Homo sapiens, UniProt Q9UHL4)

For `CC(C)Cn1cnc2c(N)nc3ccccc3c21`, the inhibition was 76% (ADRA1D; ligand displacement; radioligand; 10 µM).
With `OC(c1ccc(F)cc1)C(F)(F)CCN1CCC(O)(c2ccc(Cl)cc2)CC1` (racemic) the inhibition was over 50% (Sigma non-opioid intracellular receptor 1 (SIGMAR1, Cavia porcellus, UniProt Q60492); ligand displacement; radioligand; 10 µM).
The inhibition of `Cn1cc(-c2cc(F)cc(N3CCn4c(cc5c4CCCC5)C3=O)c2CO)cc(Nc2ccc(N3CCN(C4COC4)CC3)cn2)c1=O` is reported as 5% (Dual specificity tyrosine-phosphorylation-regulated kinase 3 (DYRK3, Homo sapiens, UniProt O43781); enzyme activity; inhibitor; 0.1 µM).
With `Cc1ccc(-c2nc3ccccc3s2)c(-c2ccc(S(N)(=O)=O)cc2)c1` the inhibition was 87.3% (PTGS2; enzyme activity; inhibitor; absorbance; 10 µM).
`CC(C)N1CCC[C@H]1CNC(=O)c1cn(C2CCCC2)c(=O)c2c1c1ccccc1n2C` has an inhibition of 9% (ADRA1D; ligand displacement; radioligand; 10 µM).
`CCN(CC)CCCC[C@H](NC(=O)[C@H](CC(C)C)NC(=O)[C@H](C)NC(=O)[C@H](Cc1ccccc1)NC(=O)c1ccc(C(C)(C)C)cc1)C(=O)N[C@@H](CO)C(=O)OC` gave an inhibition of 10% (Neuropeptide Y receptor type 2 (NPY2R, Homo sapiens, UniProt P49146); ligand displacement; radioligand; 10 µM).
The inhibition of `N=C(N)c1ccc2cc(OC(=O)c3ccc(N=C(N)N)cc3)ccc2c1` is reported as 29% (Dipeptidyl peptidase 2; enzyme activity; inhibitor; 10 µM).
With `CC(C)C[C@H](NC(=O)[C@H](Cc1ccccc1)NC(=O)c1cnccn1)B(O)O` the inhibition was 78.7% (Dipeptidyl peptidase 2; enzyme activity; inhibitor; 33 µM).
For `Nc1ccc(-c2ccccc2)c(-c2nc3ccccc3s2)c1`, the inhibition was 12.4% (PTGS2; enzyme activity; inhibitor; absorbance; 10 µM).
`O=C(Nc1cccnn1)N1CCN([C@@H]2CCOc3cc(C(F)(F)F)ccc32)CC1` has an inhibition of 0% (Melanocyte-stimulating hormone receptor (Mc1r, Mus musculus, UniProt Q01727); cell-free assay; 20 µM).
The inhibition of `Cc1ccc(-c2nc3ccccc3s2)c(-c2ccc(O)cc2)c1` is reported as 35.4% (PTGS2; enzyme activity; inhibitor; absorbance; 10 µM).
For `CC(=O)N[C@@H](CC(=O)O)C(=O)N[C@@H](CC(N)=O)C(=O)N[C@@H](CC(C)C)C(=O)N[C@H](C=O)CC(=O)O`, the inhibition was 89% (Caspase-7 (CASP7, Homo sapiens, UniProt P55210); enzyme activity; inhibitor; 0.5 µM).
`Cn1cc(-c2cccc(N3CCc4c(sc5c4CC(C)(C)C5)C3=O)c2CO)cc(Nc2ccncn2)c1=O` gave an inhibition of 10% (Protein kinase C zeta type (PRKCZ, Homo sapiens, UniProt Q05513); enzyme activity; inhibitor; 1 µM).
For `CCOC(=O)c1ccc(OC(=O)CCCCCNC(=N)N)cc1`, the inhibition was 83% (Dipeptidyl peptidase 2; enzyme activity; inhibitor; 10 µM).
With `Nc1ccc(-c2nc3ccccc3s2)c(-c2cccc(O)c2)c1` the inhibition was 33.3% (PTGS2; enzyme activity; inhibitor; absorbance; 10 µM).
`C#Cc1n[nH]c2c(-c3cn(C(C)c4ccccn4)c(=O)[nH]c3=O)cc(F)cc12` (centres unmarked) gave an inhibition of -2.1% (Ribosomal protein S6 kinase beta-1 (RPS6KB1, Homo sapiens, UniProt P23443); enzyme activity; inhibitor; 1 µM).
The inhibition of `N#Cc1ccc(NCCNCC(=O)N2N=CCC2C#N)nc1` (centres unmarked) is reported as 8% (Dipeptidyl peptidase 2; enzyme activity; inhibitor; 1 µM).
`Nc1ccc(-c2nc3ccccc3s2)c(-c2ccc(O)cc2)c1` has an inhibition of 15.3% (PTGS2; enzyme activity; inhibitor; absorbance; 10 µM).
`CN(C)C(=O)COC(=O)Cc1ccc(OC(=O)c2ccc(NC(=N)N)cc2)cc1` has an inhibition of 3% (Ubiquitin carboxyl-terminal hydrolase isozyme L3 (UCHL3, Homo sapiens, UniProt P15374); enzyme activity; inhibitor; 10 µM).
`Oc1ccc(-c2ncccc2-c2nc3ccccc3s2)cc1` gave an inhibition of 8% (PTGS2; enzyme activity; inhibitor; absorbance; 10 µM).
